Data from ChEMBL document CHEMBL4665645, “Role of the NMDA Receptor in the Antitumor Activity of Chiral 1,4-Dioxane Ligands in MCF-7 and SKBR3 Breast Cancer Cells” (ACS Med Chem Lett, 2019).
Calls of active or inactive are those of the source.

How the values were obtained:
[1] = system: MCF7; experiment: Cytotoxicity against human MCF7 cells assessed as reduction in cell viability after 48 hrs by SRB assay; format: functional
In short: (§1)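 Followed the NCI SRB protocol: cells exposed 48 h to a range of concentrations. GI50 is the concentration giving 50% net growth inhibition; TGI is 100% growth inhibition; LC50 kills 50% of initial cells. Mean ± SE of three separate experiments.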

[2] = system: SK-BR-3; experiment: Cytotoxicity against human SK-BR-3 cells assessed as reduction in cell viability incubated for 48 hrs by SRB assay; format: functional; in short: as §1
[3] = system: MCF7; experiment: Induction of apoptosis in human MCF7 cells transfected with siNMDA receptor assessed as active caspase-3 level at 100 uM incubated for 72 hrs by Western blot analysis; format: functional, cell-based
In short: (§2)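 Cells transfected with siNMDA R (GluN1) or left untransfected, then treated 72 h (MCF-7 100 μM, SKBR3 25 μM) or left untreated. Cleaved caspase-3 detected by immunoblot; densitometry normalised to GAPDH; p < 0.01 threshold.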

[4] = system: MCF7; experiment: Induction of mitochondrial membrane depolarization in human MCF7 cells at 100 uM by JC1 staining based flow cytometric analysis; format: functional, cell-based
In short: (§3)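 Mitochondrial membrane potential (Δψm) in untreated versus treated cells (MCF-7 100 μM, SKBR3 25 μM), assessed by JC-1 staining.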

[5] = system: MCF7; experiment: Induction of apoptosis in human MCF7 cells assessed as fold increase in cleavage of pro-caspase 3 at 100 uM incubated for 72 hrs by Western blot analysis relative to control; format: functional
In short: (§4)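 Caspase-3 immunoblot after 72 h treatment (MCF-7 100 μM, SKBR3 25 μM), tracking procaspase-3 cleavage to the active form. Densitometry normalised to GAPDH loading control.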

[6] = system: SK-BR-3; experiment: Induction of apoptosis in human SK-BR-3 cells assessed as late apoptotic cells at 25 uM after 72 hrs by Annexin V-FITC/propidium iodide staining-based flow cytometric analysis (reference value: 1 to 3 %); format: functional
[7] = system: SK-BR-3; experiment: Induction of ROS generation in human SK-BR-3 cells at 25 uM after 72 hrs by DCFDA staining-based flow cytometric analysis; format: functional, cell-based
In short: (§5)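 MCF-7 treated at 100 μM, SKBR3 at 25 μM, for 24, 48 and 72 h, alone or after NAC (10 mM) pretreatment. ROS measured by DCFDA staining and flow cytometry. Significance set at p < 0.01 vs untreated or vs treated-alone cells.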

[8] = system: SK-BR-3; experiment: Induction of apoptosis in human SK-BR-3 cells transfected with siNMDA receptor assessed as early apoptotic cells at 25 uM after 72 hrs by Annexin V-FITC/propidium iodide staining-based flow cytometric analysis (reference value: 35 %); format: functional
[9] = system: SK-BR-3; experiment: Induction of apoptosis in human SK-BR-3 cells after 48 to 72 hrs by AnnexinV-FITC/PI staining based flow cytometric analysis; format: functional, cell-based; settings: time hrs 48-72
[10] = system: SK-BR-3; experiment: Induction of apoptosis in human SK-BR-3 cells transfected with siNMDA receptor assessed as active caspase-3 level at 25 uM incubated for 72 hrs by Western blot analysis; format: functional, cell-based; in short: as §2
[11] = Metabolic stability in human liver microsomes; format: ADME, Microsome
[12] = Displacement of [3H]-(+)-MK-801 from PCP binding site of NMDA receptor in pig brain cortex membranes after 120 mins by scintillation counting analysis; format: cell membranes, Sus scrofa, Cerebral cortex, Membrane
[13] = system: MCF7; experiment: Induction of apoptosis in human MCF7 cells assessed as late apoptotic cells at 100 uM after 48 hrs by Annexin V-FITC/propidium iodide staining-based flow cytometric analysis (reference value: 2 %); format: functional
[14] = system: MCF7; experiment: Induction of apoptosis in human MCF7 cells assessed as necrotic cells at 100 uM after 48 hrs by Annexin V-FITC/propidium iodide staining-based flow cytometric analysis (reference value: 7 %); format: functional
[15] = system: SK-BR-3; experiment: Induction of ROS generation in human SK-BR-3 cells at 25 uM pretreated for 1 hr with ROS scavenger, NAC followed by compound addition and measured after 72 hrs by DCFDA staining-based flow cytometric analysis; format: functional, cell-based; in short: as §5
[16] = system: SK-BR-3; experiment: Induction of apoptosis in human SK-BR-3 cells assessed as early apoptotic cells at 25 uM after 72 hrs by Annexin V-FITC/propidium iodide staining-based flow cytometric analysis (reference value: 1 to 9 %); format: functional
[17] = system: MCF7; experiment: Induction of apoptosis in human MCF7 cells assessed as late apoptotic cells at 100 uM after 72 hrs by Annexin V-FITC/propidium iodide staining-based flow cytometric analysis (reference value: 1 to 2 %); format: functional
[18] = system: MCF7; experiment: Induction of apoptosis in human MCF7 cells transfected with siNMDA receptor assessed as necrotic cells at 100 uM after 72 hrs by Annexin V-FITC/propidium iodide staining-based flow cytometric analysis (reference value: 3 %); format: functional
[19] = system: MCF7; experiment: Induction of apoptosis in human MCF7 cells assessed as early apoptotic cells at 100 uM after 72 hrs by Annexin V-FITC/propidium iodide staining-based flow cytometric analysis (reference value: 2 to 13 %); format: functional
[20] = system: SK-BR-3; experiment: Induction of apoptosis in human SK-BR-3 cells assessed as necrotic cells at 25 uM after 48 hrs by Annexin V-FITC/propidium iodide staining-based flow cytometric analysis (reference value: 2 %); format: functional
[21] = system: MCF7; experiment: Induction of apoptosis in human MCF7 cells assessed as necrotic cells at 100 uM after 72 hrs by Annexin V-FITC/propidium iodide staining-based flow cytometric analysis (reference value: 1 to 5 %); format: functional
[22] = system: MCF7; experiment: Cytotoxicity against siNMDA receptor transfected human MCF7 cells assessed as reduction in cell viability after 48 hrs by SRB assay; format: functional
In short: (§6)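 GluN1 subunit knocked down by siNMDA R transfection, confirmed by qRT-PCR and Western blot; compared with untransfected cells. SRB viability read after 48 h exposure to a range of concentrations. Mean ± SE of three separate experiments.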

[23] = system: MCF7; experiment: Induction of ROS generation in human MCF7 cells at 100 uM pretreated for 1 hr with ROS scavenger, NAC followed by compound addition and measured after 72 hrs by DCFDA staining-based flow cytometric analysis; format: functional, cell-based; in short: as §5
[24] = system: MCF7; experiment: Induction of apoptosis in human MCF7 cells assessed as early apoptotic cells at 100 uM after 48 hrs by Annexin V-FITC/propidium iodide staining-based flow cytometric analysis (reference value: 16 %); format: functional
[25] = system: MCF7; experiment: Induction of apoptosis in human MCF7 cells transfected with siNMDA receptor assessed as early apoptotic cells at 100 uM after 72 hrs by Annexin V-FITC/propidium iodide staining-based flow cytometric analysis (reference value: 33 %); format: functional
[26] = system: SK-BR-3; experiment: Induction of apoptosis in human SK-BR-3 cells assessed as necrotic cells at 25 uM after 72 hrs by Annexin V-FITC/propidium iodide staining-based flow cytometric analysis (reference value: 1 to 3 %); format: functional
[27] = system: SK-BR-3; experiment: Induction of apoptosis in human SK-BR-3 cells transfected with si-NMDA receptor assessed as necrotic cells at 25 uM after 72 hrs by Annexin V-FITC/propidium iodide staining-based flow cytometric analysis (reference value: 4 %); format: functional
[28] = system: SK-BR-3; experiment: Induction of apoptosis in human SK-BR-3 cells assessed as early apoptotic cells at 25 uM after 48 hrs by Annexin V-FITC/propidium iodide staining-based flow cytometric analysis (reference value: 9 %); format: functional
[29] = system: MCF7; experiment: Induction of apoptosis in human MCF7 cells transfected with siNMDA receptor assessed as late apoptotic cells at 100 uM after 72 hrs by Annexin V-FITC/propidium iodide staining-based flow cytometric analysis (reference value: 4 %); format: functional
[30] = Apparent permeability in human Caco2 cells; format: ADME, cell-based; settings: caco-2
[31] = system: SK-BR-3; experiment: Induction of apoptosis in human SK-BR-3 cells assessed as late apoptotic cells at 25 uM after 48 hrs by Annexin V-FITC/propidium iodide staining-based flow cytometric analysis (reference value: 2 %); format: functional
[32] = system: SK-BR-3; experiment: Cytotoxicity against siNMDA receptor transfected human SK-BR-3 cells assessed as reduction in cell viability after 48 hrs by SRB assay; format: functional; in short: as §6
[33] = system: MCF7; experiment: Induction of ROS generation in human MCF7 cells at 100 uM after 72 hrs by DCFDA staining-based flow cytometric analysis; format: functional, cell-based; in short: as §5
[34] = system: MCF7; experiment: Induction of apoptosis in human MCF7 cells at 100 uM by AnnexinV-FITC/PI staining based flow cytometric analysis; format: functional, cell-based; settings: time hrs 48-72, TDE = time-dependent effect
[35] = system: SK-BR-3; experiment: Induction of mitochondrial membrane depolarization in human SK-BR-3 cells at 25 uM by JC1 staining based flow cytometric analysis; format: functional, cell-based; in short: as §3
[36] = system: SK-BR-3; experiment: Induction of apoptosis in human SK-BR-3 cells transfected with siNMDA receptor assessed as late apoptotic cells at 25 uM after 72 hrs by Annexin V-FITC/propidium iodide staining-based flow cytometric analysis (reference value: 2 %); format: functional
[37] = system: SK-BR-3; experiment: Induction of apoptosis in human SK-BR-3 cells assessed as fold increase in cleavage of pro-caspase 3 at 25 uM incubated for 72 hrs by Western blot analysis relative to control; format: functional; in short: as §4
[38] = system: SK-BR-3; experiment: Induction of apoptosis in human SK-BR-3 cells at 25 uM by AnnexinV-FITC/PI staining based flow cytometric analysis; format: functional, cell-based; settings: time hrs 48-72, TDE = time-dependent effect
[39] = system: MCF7; experiment: Induction of apoptosis in human MCF7 cells after 48 to 72 hrs by AnnexinV-FITC/PI staining based flow cytometric analysis; format: functional, cell-based; settings: time hrs 48-72
[40] = system: SK-BR-3; experiment: Induction of apoptosis in human SK-BR-3 cells transfected with siNMDA receptor assessed as active caspase-3 level incubated for 72 hrs by Western blot analysis; format: functional, cell-based; in short: as §2
[41] = system: MCF7; experiment: Induction of apoptosis in human MCF7 cells transfected with siNMDA receptor after 72 hrs by Annexin V-FITC/propidium iodide staining-based flow cytometric analysis; format: functional, cell-based
[42] = system: MCF7; experiment: Induction of apoptosis in human MCF7 cells transfected with siNMDA receptor assessed as active caspase-3 level incubated for 72 hrs by Western blot analysis; format: functional, cell-based; in short: as §2
[43] = system: SK-BR-3; experiment: Induction of apoptosis in human SK-BR-3 cells transfected with siNMDA receptor after 72 hrs by Annexin V-FITC/propidium iodide staining-based flow cytometric analysis; format: functional, cell-based

CN[C@]1(c2ccccc2Cl)CCCCC1=O [ESKETAMINE]
GI50 [1]: > 300 µM
TGI [1]: > 300 µM
GI50 [2]: > 300 µM
TGI [2]: > 300 µM

NCC1COCC(c2ccccc2)(c2ccccc2)O1 (racemic)
GI50 [1]: 74.4 µM
LC50 (concentration killing 50% of initial cells) [1]: 253 µM
TGI [1]: 137 µM
GI50 [2]: 31.2 µM
LC50 (concentration killing 50% of initial cells) [2]: > 300 µM
TGI [2]: 200 µM

NC[C@H]1COC[C@](c2ccccc2)(C2CCCCC2)O1 (relative stereo)
GI50 [1]: 65.3 µM
LC50 (concentration killing 50% of initial cells) [1]: 176 µM
TGI [1]: 107 µM
GI50 [2]: 23.8 µM
LC50 (concentration killing 50% of initial cells) [2]: > 300 µM
TGI [2]: 192 µM

C[C@]12N[C@H](Cc3ccccc31)c1ccccc12 [DIZOCILPINE]
GI50 [1]: > 300 µM
TGI [1]: > 300 µM
GI50 [2]: > 300 µM
TGI [2]: > 300 µM

NC[C@@H]1COC[C@](c2ccccc2)(C2CCCCC2)O1 (relative stereo)
GI50 [1]: 89.7 µM
LC50 (concentration killing 50% of initial cells) [1]: 244 µM
TGI [1]: 148 µM
GI50 [2]: 25.8 µM
LC50 (concentration killing 50% of initial cells) [2]: > 300 µM
TGI [2]: 180 µM

NC[C@H]1COCC(c2ccccc2)(c2ccccc2)O1
Activity [3]: inactive
Activity [4]: inactive
fold change (FC) [5]: 3.2
Activity [6]: 15%
Activity [7]: Active
Activity [8]: 24%
Activity [9]: Dose-dependent effect
Activity [10]: inactive
Stabilty [11]: Stable
Ki [12]: > 10 µM
Activity [13]: 8%
Activity [14]: 8%
Activity [15]: inactive
Activity [16]: 11%
Activity [17]: 19%
Activity [18]: 7%
Activity [19]: 16%
Activity [20]: 4%
Activity [21]: 9%
GI50 [22]: 520 µM
Activity [23]: inactive
Activity [24]: 26%
Activity [25]: 26%
Activity [26]: 17%
Activity [27]: 8%
Activity [28]: 19%
Activity [29]: 5%
permeability [30]: Permeable
Activity [1]: Dose-dependent effect
GI50 [1]: 99 µM
Activity [31]: 5%
GI50 [32]: 57 µM
Activity [33]: Active
Activity [2]: Dose-dependent effect
GI50 [2]: 23 µM
Activity [34]: Tde
Activity [35]: inactive
Activity [36]: 3%
fold change (FC) [37]: 5.1
Activity [38]: Tde
Activity [39]: Dose-dependent effect

NC[C@@H]1COCC(c2ccccc2)(c2ccccc2)O1
Activity [40]: Active
Stabilty [11]: Stable
Ki [12]: 0.497 µM
Activity [41]: Active
GI50 [22]: 210 µM
permeability [30]: Permeable
Activity [1]: Dose-dependent effect
GI50 [1]: 250 µM
GI50 [32]: 66 µM
Activity [42]: Active
Activity [2]: Dose-dependent effect
GI50 [2]: 74 µM
Activity [43]: Active
